Molecules are shown by their SMILES. Activity calls are given as the source filed them. The calls are words filed in the database; no cut-off is given here. Some results are limits rather than exact numbers.

Data set [1] relates to A549. The experiment in a line: Induction of apoptosis in human A549 cells assessed as increase in cleaved caspase-3 level at 3 to 12 uM after 24 hrs by Western blot analysis. It counts as functional, cell-based. The gist of the method: (§1)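 A549 cells (3 × 10^5 per dish) were treated for 24 h and lysed in RIPA buffer; protein was measured by BCA. Lysates were run on 12% SDS-PAGE and blotted to nitrocellulose. Blots were blocked in 5% non-fat milk for 2 h at room temperature, then incubated with primary antibodies in TBST overnight at 4 °C. ECL detection was used, with bands normalized to β-actin (mean ± SD, three experiments).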

The test system of data set [2] is A549. The experiment in a line: Induction of apoptosis in human A549 cells assessed as increase in Bax/Bcl-2 ratio after 24 hrs by Western blot analysis. Format: functional, cell-based. The method in brief:
as §1

The subject of data set [3] is A549. Kind of data set: Down regulation of CDK2 expression in human A549 cells after 24 hrs by Western blot analysis. It counts as functional, cell-based. The method in brief: as §1
Data set [4] deals with A549. Kind of data set: Induction of apoptosis in human A549 cells assessed as late apoptotic cells at 6 uM after 24 hrs by Annexin V-APC/7-AAD staining-based FACS analysis (reference value: 0.01%). It counts as functional. (Flow cytometry measures light scatter and fluorescence of single cells or particles in a stream.)
Data set [5] relates to A549. Kind of data set: Induction of apoptosis in human A549 cells assessed as early apoptotic cells at 6 uM after 24 hrs by Annexin V-APC/7-AAD staining-based FACS analysis (reference value: 5.82%). It counts as functional.
The subject of data set [6] is A549. Kind of data set: Induction of apoptosis in human A549 cells assessed as necrotic cells at 6 uM after 24 hrs by Annexin V-APC/7-AAD staining-based FACS analysis (reference value: 0.032%). It counts as functional.
The test system of data set [7] is A549. Kind of data set: Induction of apoptosis in human A549 cells assessed as necrotic cells at 3 uM after 24 hrs by Annexin V-APC/7-AAD staining-based FACS analysis (reference value: 0.032%). Format: functional.
Data set [8] deals with HUVEC. Kind of data set: Antiproliferative activity against human HUVEC cells after 48 hrs by MTT assay. It counts as cell-based.
In data set [9] the test system is A549. Kind of data set: Induction of reactive oxygen species generation in human A549 cells by MitoSOX Red dye-based FACS analysis. It counts as functional, cell-based. The gist of the method:
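Treated A549 cells were stained with a kit dye that distinguishes ROS(−) and ROS(+) populations. Percentages of each population were measured by flow cytometry.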

Data set [10] relates to A549. The experiment in a line: Induction of apoptosis in human A549 cells assessed as viable cells at 6 uM after 24 hrs by Annexin V-APC/7-AAD staining-based FACS analysis (reference value: 94.1%). As to conditions: A549, 24 h, read-out: Activity. It counts as functional.
Data set [11] in a line: Drug uptake in mitochondria of human A549 cells at 2 to 8 uM after 30 mins by MitoTracker Red CMXRos dye-based confocal microscopic analysis. It counts as ADME, cell-based. The conditions noted are these: a549, 0.5 h. The gist of the method:
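Live A549 cells were grown for 2 days in confocal dishes. They were then incubated with compound and MitoTracker Red CMXRos in culture medium for 30 min, and localization was imaged by laser-scanning confocal microscopy.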

Data set [12] deals with A549. The experiment in a line: Induction of apoptosis in human A549 cells assessed as necrotic cells at 12 uM after 24 hrs by Annexin V-APC/7-AAD staining-based FACS analysis (reference value: 0.032%). Format: functional.
The test system of data set [13] is A549. The experiment in a line: Up regulation of p21 expression in human A549 cells at 3 to 12 uM after 24 hrs by Western blot analysis. Format: functional, cell-based. The method in brief: as §1
Background: In western blotting, separated proteins are transferred to a membrane and probed.

Data set [14] has as its system HCT-116. The experiment in a line: Antiproliferative activity against human HCT116 cells after 48 hrs by MTT assay. It counts as functional, cell-based. As to conditions: HCT-116, 48 h. (In general: Tetrazolium assays rely on reduction of a dye to a coloured formazan, in cell work by metabolically active cells.)
The subject of data set [15] is A549. Kind of data set: Antiproliferative activity against human A549 cells after 48 hrs by MTT assay. It counts as functional, cell-based. The conditions noted are these: A549, 48 h.
Data set [16] has as its system A549. Kind of data set: Induction of apoptosis in human A549 cells assessed as late apoptotic cells at 3 uM after 24 hrs by Annexin V-APC/7-AAD staining-based FACS analysis (reference value: 0.01%). Format: functional.
The test system of data set [17] is A549. Kind of data set: Effect on CDK1 expression in human A549 cells at 3 to 12 uM after 24 hrs by Western blot analysis. Format: functional, cell-based. The gist of the method: as §1
Data set [18] concerns A549. Kind of data set: Induction of apoptosis in human A549 cells assessed as early apoptotic cells at 12 uM after 24 hrs by Annexin V-APC/7-AAD staining-based FACS analysis (reference value: 5.82%). Format: functional.
Data set [19] concerns A549. Kind of data set: Induction of apoptosis in human A549 cells assessed as increase in cleaved caspase-9 level at 3 to 12 uM after 24 hrs by Western blot analysis. Format: functional, cell-based. The method in brief: as §1
Data set [20] deals with L02. The experiment in a line: Antiproliferative activity against human L02 cells after 48 hrs by MTT assay. It counts as cell-based. As to conditions: L02, 48 h.
In data set [21] the test system is A549. The experiment in a line: Induction of apoptosis in human A549 cells assessed as late apoptotic cells at 12 uM after 24 hrs by Annexin V-APC/7-AAD staining-based FACS analysis (reference value: 0.01%). Format: functional.
Data set [22] relates to A549. Kind of data set: Cell cycle arrest in human A549 cells assessed as accumulation at S-phase at 6 uM after 24 hrs by propidium iodide staining-based FACS analysis (reference value: 17.8 %). It counts as functional.
Data set [23] has as its system A549. The experiment in a line: Induction of apoptosis in human A549 cells assessed as early apoptotic cells at 3 uM after 24 hrs by Annexin V-APC/7-AAD staining-based FACS analysis (reference value: 5.82%). It counts as functional.
In data set [24] the test system is HepG2. The experiment in a line: Antiproliferative activity against human HepG2 cells after 48 hrs by MTT assay. As to conditions: HepG2, 48 h. It counts as functional, cell-based.
In data set [25] the test system is A549. The experiment in a line: Effect on cyclin B expression in human A549 cells at 3 to 12 uM after 24 hrs by Western blot analysis. It counts as functional, cell-based. The gist of the method:
as §1

In data set [26] the test system is A549. Kind of data set: Induction of apoptosis in human A549 cells assessed as viable cells at 12 uM after 24 hrs by Annexin V-APC/7-AAD staining-based FACS analysis (reference value: 94.1%). Format: functional. The conditions noted are these: A549, 24 h, read-out: Activity.
For data set [27], the system named is A549. The experiment in a line: Cell cycle arrest in human A549 cells assessed as accumulation at S-phase at 12 uM after 24 hrs by propidium iodide staining-based FACS analysis (reference value: 17.8 %). It counts as functional.
Data set [28] deals with A549. The experiment in a line: Cell cycle arrest in human A549 cells assessed as accumulation at S-phase at 3 uM after 24 hrs by propidium iodide staining-based FACS analysis (reference value: 17.8 %). It counts as functional.
For data set [29], the system named is A549. The experiment in a line: Up regulation of p53 expression in human A549 cells at 3 to 12 uM after 24 hrs by Western blot analysis. It counts as functional, cell-based. The method in brief: as §1
In data set [30] the test system is A549. Kind of data set: Effect on cyclin D expression in human A549 cells at 3 to 12 uM after 24 hrs by Western blot analysis. Format: functional, cell-based. The method in brief: as §1
Data set [31] concerns MCF7. Kind of data set: Antiproliferative activity against human MCF7 cells after 48 hrs by MTT assay. It counts as functional, cell-based. The conditions noted are these: MCF7, 48 h.
The test system of data set [32] is A549. Kind of data set: Induction of apoptosis in human A549 cells assessed as viable cells at 3 uM after 24 hrs by Annexin V-APC/7-AAD staining-based FACS analysis (reference value: 94.1%). It counts as functional. The conditions noted are these: A549, 24 h, read-out: Activity.
Data set [33] has as its system A549. Kind of data set: Down regulation of cyclin E expression in human A549 cells after 24 hrs by Western blot analysis. It counts as functional, cell-based. The method in brief:
as §1

Usually IC50 stands for the concentration needed to halve the response being measured. Lower therefore signals greater potency in that assay. Take `N#CC1=C(N)Oc2c(N)cc3nc4ccccc4nc3c2C12C(=O)N(Cc1cnnn1-c1cccc(C(F)(F)F)c1)c1ccccc12` (stereo unspecified): the result in data set [1], in [13], in data set [19] and in [29] was Active. In addition, the Activity entry in data set [2] was “Dose-dependent effect”; in [3], “Dose-dependent effect”; in data set [4] it was 0.053%; in data set [5], 11.2%; in [6], 0.127%; in data set [7] it was 0.052%. Besides, the Activity result in [9] was “Dose-dependent effect”; in data set [12], 3.21%; in data set [16], 0.031%; in data set [18], 38.5%; in [21], 2.32%; in [22], 41.7%. In addition, the Activity in data set [23] was 8.89%; in data set [27] it was 51.1%; in data set [28], 30.5%; in data set [33] it was “Dose-dependent effect”. The IC50 is over 50 µM in data set [8]; 18.9 µM in data set [14]; 5.4 µM in data set [15]; 38.1 µM in [20]; 15.8 µM in data set [24]; 31.6 µM in data set [31]. Moreover, the viability at 6 µM in data set [10] was 88.6%. Further, the Drug uptake result in data set [11] is reported as “Active”. Moreover, the result in data set [17], in data set [25] and in [30] was inactive. The viability at 12 µM in data set [26] was determined as 55.9%. For the same compound, in [32], the viability at 3 µM amounted to 91%.

Consider `COc1cc(-n2nncc2CN2C(=O)C3(C(C#N)=C(N)Oc4c(N)cc5nc6ccccc6nc5c43)c3ccccc32)c(OC)cc1Cl` (stereo unspecified), for which the IC50 in data set [8], in data set [14], in data set [15], in data set [20], in [24] and in data set [31] was over 50 µM each time.

Take `CCc1ccccc1-n1nncc1CN1C(=O)C2(C(C#N)=C(N)Oc3c(N)cc4nc5ccccc5nc4c32)c2ccccc21` (stereo unspecified): the IC50 in data set [8] was over 50 µM; in [14], 10.3 µM; in [15], 24.6 µM; in data set [20] it was 22.9 µM; in [24] it was 17.9 µM; in [31], 24.6 µM.

For the compound `CC(=O)Nc1ccc(-n2nncc2CN2C(=O)C3(C(C#N)=C(N)Oc4c3c3nc5ccccc5nc3c3ccccc43)c3ccccc32)cc1` (stereo unspecified), the IC50 in [8], in [14], in data set [15], in data set [20], in data set [24] and in [31] was over 50 µM each time.

The record behind these values is ChEMBL document CHEMBL4033663, “Design, combinatorial synthesis and biological evaluations of novel 3-amino-1'-((1-aryl-1H-1,2,3-triazol-5-yl)methyl)-2'-oxospiro[benzo[a] pyrano[2,3-c]phenazine-1,3'-indoline]-2-carbonitrile antitumor hybrid molecules” (Eur J Med Chem, 2017).
